# Experimental data gathered from unrelated publications.
# Protocols differ between the studies behind these lines.
# ALK: ALK tyrosine kinase receptor (ALK, Homo sapiens, UniProt Q9UM73)
# ALK L1196M: ALK tyrosine kinase receptor (ALK, Homo sapiens, UniProt Q9UM73, L1196M)
# ALK C1156Y: ALK tyrosine kinase receptor (ALK, Homo sapiens, UniProt Q9UM73, C1156Y)
Structure (SMILES),target,effect on,action,method,concentration,measurement,result
CC(C)c1ccc(NC(=O)c2cccs2)c(-c2nc3ccccc3[nH]c2=O)c1,ALK,enzyme activity,inhibitor,,1 µM,activity vs control,92%
COc1cc2nccc(Oc3ccc(NC(=O)c4c5n(n(-c6ccc(F)cc6)c4=O)CCCC5)cc3)c2cc1OC,ALK,enzyme activity,inhibitor,,0.1 µM,inhibition,-23%
CCN(CC)c1ccc(C2=NNC(=O)CC2C)cc1[N+](=O)[O-] (centres unmarked),ALK,enzyme activity,inhibitor,,10 µM,remaining activity,110%
COc1ccc2cc(OCC3(C(=O)O)CN(C(=O)c4ccc(F)cc4)C3)ccc2c1,ALK L1196M,cell-free assay,,competition with immobilised ligand,1 µM,remaining binding,100%
CNC(=O)c1cc2c(Oc3ccc(NC(=O)C4(C(=O)Nc5ccc(F)cc5)CC4)cc3)ccnc2cc1OC,ALK,enzyme activity,inhibitor,radiometric,1 µM,inhibition,81%
COc1cc2c(N3CCN(C(=O)Nc4ccc(OC(C)C)cc4)CC3)ncnc2cc1OCCCN1CCCCC1,ALK,cell-free assay,,,0.5 µM,remaining signal,103%
c1cnn2ncc(-c3ccnc(N4CCC45COC5)n3)c2c1,ALK L1196M,binding,,,1 µM,remaining binding,40%
Nc1ncnc2occ(-c3ccc(NC(=O)Nc4cc(C(F)(F)F)ccc4F)cc3)c12,ALK,cell-free assay,,,20 µM,remaining signal,0.3%
CCN(CC)CCNC(=O)c1c(C)[nH]c(/C=C2\C(=O)Nc3ccc(F)cc32)c1C,ALK,enzyme activity,inhibitor,,1 µM,remaining activity,27%
COc1cc(Cl)c(C(=O)N[C@@H](CN[C@H]2CC[C@@H](N)CC2)Cc2ccc(C#N)cc2)cc1-c1ccc(CN[C@H](C)c2ccc(C)cc2)o1,ALK,enzyme activity,inhibitor,,1 µM,remaining activity,96%
O=C1Nc2ccc(Cl)cc2C1=Cc1cc(Cl)c(O)c(Cl)c1,ALK,cell-free assay,,,0.5 µM,remaining signal,65.8%
CN([C@@H]1CCc2c(CC(=O)O)c3ccccc3n2C1)S(=O)(=O)c1ccc(F)cc1,ALK,cell-free assay,,competition with immobilised ligand,1 µM,remaining binding,78%
C[C@H]1CCN(c2nccc(-c3cnn4ncccc34)n2)C1,ALK L1196M,binding,,,1 µM,remaining binding,100%
CNCc1ccc(-c2cc(-c3nc(-c4ccc(S(=O)(=O)C(C)C)cc4)cnc3N)on2)cc1,ALK,enzyme activity,inhibitor,,2 µM,inhibition,4%
O=C(O)c1cc(-c2ccc(C3CCNCC3)cc2)c2ccc(-c3ccc(C(F)(F)F)cc3)cc2c1,ALK,cell-free assay,,competition with immobilised ligand,1 µM,remaining binding,100%
N[C@@H]1CCN(c2nccc(-c3cnn4ncccc34)n2)C1,ALK C1156Y,binding,,,1 µM,remaining binding,65%
Cc1cnc(NC2CCOCC2)nc1-n1cnc(C(=O)NC(CN)c2cc(F)cc(Cl)c2)c1 (centres unmarked),ALK,enzyme activity,inhibitor,radiometric,1 µM,remaining activity,122%
O=C(CSc1nc2nccnc2c(=O)n1CCc1ccccc1)Nc1nccs1,ALK,enzyme activity,inhibitor,,10 µM,inhibition,11%
CCCOc1ccc([C@@H]2[C@@H](C(=O)O)[C@H](c3ccc4c(c3)OCO4)CN2CC(=O)Nc2c(CC)cccc2CC)cc1,ALK L1196M,cell-free assay,,competition with immobilised ligand,1 µM,remaining binding,78%
COc1cc2ncnc(Nc3ccc(Oc4ccccc4)cc3C)c2cc1OC,ALK,enzyme activity,inhibitor,,1 µM,inhibition,-2%
Cc1ccc(C(=O)Nc2ccc(CN3CCN(C)CC3)c(C(F)(F)F)c2)cc1C#Cc1cnc2cccnn12,ALK L1196M,cell-free assay,,,23.5 nM,remaining signal,99%
CN(C(=O)c1ccccc1)c1cc(N(C)c2ccc3c(c2)CCc2ccc(C(=O)NCCN4CCOCC4)cc2C3=O)ccc1F,ALK L1196M,cell-free assay,,competition with immobilised ligand,1 µM,remaining binding,100%
F[C@@H]1CCN(c2nccc(-c3cnn4ncccc34)n2)C1,ALK L1196M,binding,,,1 µM,remaining binding,100%
Cc1[nH]c(/C=C2\C(=O)Nc3ccc(F)cc32)c(C)c1C(=O)N[C@H]1CCN(C(=O)N(C)C)C1,ALK,enzyme activity,inhibitor,,1 µM,remaining activity,73%
CN(CCCC(F)(F)F)c1nccc(-c2cnn3ncccc23)n1,ALK C1156Y,binding,,,1 µM,remaining binding,100%
Cc1ccc(Nc2nccc(N(C)c3ccc4c(C)n(C)nc4c3)n2)cc1S(N)(=O)=O,ALK,enzyme activity,inhibitor,,0.3 µM,inhibition,1%
O=C(NCCCC1CCCCC1)c1ccc(CNC(=O)c2cnn(-c3ccccc3)c2C(F)(F)F)cc1,ALK L1196M,cell-free assay,,competition with immobilised ligand,0.1 µM,remaining binding,100%
CC/C(=N\NC(=O)NCc1cccc(O)c1)c1ccc(O)c(C)c1O,"ALK tyrosine kinase receptor (ALK, Homo sapiens, UniProt Q9UM73, R1275Q)",enzyme activity,inhibitor,,0.1 µM,inhibition,4.8%
Cc1nc(N2CC[C@@H](O)C2)ncc1-c1cc(C(F)(F)F)cc2[nH]ncc12,ALK,cell-free assay,,competition with immobilised ligand,1 µM,remaining binding,81%
O=C(Nc1cnn(-c2csc(C(=O)NC3COC3)c2)c1)Nc1c(F)cccc1Cl,ALK,enzyme activity,inhibitor,,5 µM,remaining activity,89.2%
CN(C)c1ncc(F)c(-c2cnn3ncccc23)n1,ALK L1196M,binding,,,1 µM,remaining binding,59%
CCN(CC)CCNC(=O)c1c(C)[nH]c(/C=C2\C(=O)Nc3ccc(F)cc32)c1C,ALK,cell-free assay,,,0.5 µM,remaining signal,16.6%
O=C(NCc1ncc(C(F)(F)F)cc1Cl)c1ccc2c(c1)C1(CCS(=O)(=O)CC1)[C@@H](C1CC1)N2S(=O)(=O)c1ccc(F)cc1,ALK C1156Y,cell-free assay,,competition with immobilised ligand,1 µM,remaining binding,100%
N#CCCc1ccc2c(c1)-c1[nH]c3ccc([N+](=O)[O-])cc3c1CC(=O)N2,ALK,cell-free assay,,,0.5 µM,remaining signal,78.8%
CNC(=O)c1cc(Oc2ccc(NC(=O)Nc3ccc(Cl)c(C(F)(F)F)c3)cc2)ccn1,ALK,enzyme activity,inhibitor,,0.3 µM,inhibition,-16%
